In brackets after ≈: the same amount, converted by molar mass.
Tests used:
[1] = system: Bacteroides thetaiotaomicron; test: Antimicrobial activity against Bacteroides thetaiotaomicron assessed as percent resistant isolates after 48 hrs by agar dilution method; assay type: functional
Summary of the method: (§1)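 CLSI agar dilution on recent Korean clinical anaerobe isolates. Inoculum 10^5 CFU per spot by replicator. Plates incubated in an anaerobic chamber at 37°C for 48 h. For piperacillin plus tazobactam, tazobactam was held constant at 4 μg/ml. Resistance and susceptibility rates derived from MICs.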

Bacteroides caccae [2] = test: Antimicrobial activity against Bacteroides caccae assessed as percent susceptible isolates after 48 hrs by agar dilution method; assay type: functional
Clostridioides difficile [3] = test: Antimicrobial activity against Clostridium difficile assessed as percent resistant isolates after 48 hrs by agar dilution method; assay type: functional
Bifidobacterium sp. [4] = test: Antimicrobial activity against Bifidobacterium sp. after 48 hrs by agar dilution method; assay type: functional
Summary of the method: (§2)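 MICs on clinical anaerobe isolates by the CLSI agar dilution method. Inoculum of 10^5 CFU applied with a Steers replicator. Plates incubated 48 h at 37°C in an anaerobic chamber.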

Finegoldia magna = test: Antimicrobial activity against Finegoldia magna after 48 hrs by agar dilution method; assay type: functional
Summary of the method: (§3)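 CLSI agar dilution (M11-A7); inoculum 10^5 CFU applied by replicator; plates incubated anaerobically 48 h at 37°C. For piperacillin-tazobactam, tazobactam held constant at 4 μg/ml.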

Prevotella buccae [5] = test: Antimicrobial activity against Prevotella buccae assessed as percent susceptible isolates after 48 hrs by agar dilution method; assay type: functional, Segatella buccae; summary of the method: as §3
Bacteroides ovatus [6] = test: Antimicrobial activity against Bacteroides ovatus assessed as percent resistant isolates after 48 hrs by agar dilution method; assay type: functional; summary of the method: as §1
Parvimonas micra [7] = test: Antimicrobial activity against Peptostreptococcus micros after 48 hrs by agar dilution method; assay type: functional; summary of the method: as §3
Bacteroides caccae [8] = test: Antimicrobial activity against Bacteroides caccae after 48 hrs by agar dilution method; assay type: functional; summary of the method: as §2
Fusobacterium nucleatum = test: Antimicrobial activity against Fusobacterium nucleatum after 48 hrs by agar dilution method; assay type: functional; summary of the method: as §3
Hoylesella oralis [9] = test: Antimicrobial activity against Prevotella oralis assessed as percent resistant isolates after 48 hrs by agar dilution method; assay type: functional; summary of the method: as §1
Bifidobacterium sp. [10] = test: Antimicrobial activity against Bifidobacterium sp. assessed as percent susceptible isolates after 48 hrs by agar dilution method; assay type: functional; summary of the method: as §3
[11] = system: Bacteroides thetaiotaomicron; test: Antimicrobial activity against Bacteroides thetaiotaomicron assessed as percent susceptible isolates after 48 hrs by agar dilution method; assay type: functional
Parvimonas micra [12] = test: Antimicrobial activity against Peptostreptococcus micros assessed as percent susceptible isolates after 48 hrs by agar dilution method; assay type: functional; summary of the method: as §1
Prevotella intermedia [13] = test: Antimicrobial activity against Prevotella intermedia assessed as percent susceptible isolates after 48 hrs by agar dilution method; assay type: functional; summary of the method: as §3
Bacteroides ovatus [14] = test: Antimicrobial activity against Bacteroides ovatus after 48 hrs by agar dilution method; assay type: functional; summary of the method: as §2
Schaalia meyeri = test: Antimicrobial activity against Actinomyces meyeri assessed as percent susceptible isolates after 48 hrs by agar dilution method; assay type: functional
Prevotella bivia [15] = test: Antimicrobial activity against Prevotella bivia assessed as percent resistant isolates after 48 hrs by agar dilution method; assay type: functional; summary of the method: as §1
Prevotella intermedia [16] = test: Antimicrobial activity against Prevotella intermedia after 48 hrs by agar dilution method; assay type: functional; summary of the method: as §3
Actinomyces naeslundii = test: Antimicrobial activity against Actinomyces naeslundii assessed as percent susceptible isolates after 48 hrs by agar dilution method; assay type: functional
Eubacterium sp. = test: Antimicrobial activity against Eubacterium sp. after 48 hrs by agar dilution method; assay type: functional; summary of the method: as §3
Hoylesella oralis [17] = test: Antimicrobial activity against Prevotella oralis assessed as percent susceptible isolates after 48 hrs by agar dilution method; assay type: functional
Summary of the method: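 CLSI agar dilution MIC testing of clinical isolates. 10^5 CFU spotted by replicator, plates incubated 48 h at 37°C in an anaerobic chamber. Susceptibility rates derived from the MICs.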

Eggerthella lenta [18] = test: Antimicrobial activity against Eubacterium lentum after 48 hrs by agar dilution method; assay type: functional; summary of the method: as §3
Anaerococcus prevotii [19] = test: Antimicrobial activity against Anaerococcus prevotii after 48 hrs by agar dilution method; assay type: functional; summary of the method: as §2
[20] = system: Parabacteroides distasonis; test: Antimicrobial activity against Bacteroides distasonis after 48 hrs by agar dilution method; assay type: functional; summary of the method: as §2
Clostridioides difficile [21] = test: Antimicrobial activity against Clostridium difficile after 48 hrs by agar dilution method; assay type: functional
[22] = system: Peptostreptococcus anaerobius; test: Antimicrobial activity against Peptostreptococcus anaerobius assessed as percent susceptible isolates after 48 hrs by agar dilution method; assay type: functional; summary of the method: as §1
Bacteroides fragilis = test: Antimicrobial activity against Bacteroides fragilis assessed as percent resistant isolates after 48 hrs by agar dilution method; assay type: functional; summary of the method: as §1
[23] = system: Peptostreptococcus anaerobius; test: Antimicrobial activity against Peptostreptococcus anaerobius after 48 hrs by agar dilution method; assay type: functional; summary of the method: as §3
[24] = system: Peptoniphilus asaccharolyticus; test: Antimicrobial activity against Peptoniphilus asaccharolyticus after 48 hrs by agar dilution method; assay type: functional; summary of the method: as §3
Eggerthella lenta [25] = test: Antimicrobial activity against Eubacterium lentum assessed as percent susceptible isolates after 48 hrs by agar dilution method; assay type: functional; summary of the method: as §3
[26] = system: Bifidobacterium adolescentis; test: Antimicrobial activity against Bifidobacterium adolescentis assessed as percent susceptible isolates after 48 hrs by agar dilution method; assay type: functional
Clostridium perfringens [27] = test: Antimicrobial activity against Clostridium perfringens assessed as percent susceptible isolates after 48 hrs by agar dilution method; assay type: functional
Clostridium perfringens [28] = test: Antimicrobial activity against Clostridium perfringens after 48 hrs by agar dilution method; assay type: functional
Fusobacterium varium = test: Antimicrobial activity against Fusobacterium varium after 48 hrs by agar dilution method; assay type: functional; summary of the method: as §3
Prevotella bivia [29] = test: Antimicrobial activity against Prevotella bivia assessed as percent susceptible isolates after 48 hrs by agar dilution method; assay type: functional; summary of the method: as §3
Phocaeicola vulgatus = test: Antimicrobial activity against Bacteroides vulgatus assessed as percent susceptible isolates after 48 hrs by agar dilution method; assay type: functional
Actinomyces israelii [30] = test: Antimicrobial activity against Actinomyces israelii after 48 hrs by agar dilution method; assay type: functional; summary of the method: as §2
Anaerococcus prevotii [31] = test: Antimicrobial activity against Anaerococcus prevotii assessed as percent resistant isolates after 48 hrs by agar dilution method; assay type: functional; summary of the method: as §1
Prevotella buccae [32] = test: Antimicrobial activity against Prevotella buccae after 48 hrs by agar dilution method; assay type: functional; conditions: Segatella buccae; summary of the method: as §3
Actinomyces israelii [33] = test: Antimicrobial activity against Actinomyces israelii assessed as percent susceptible isolates after 48 hrs by agar dilution method; assay type: functional

Cc1ncc([N+](=O)[O-])n1CCO [METRONIDAZOLE]
Activity [1]: 0%
Activity (Bacteroides caccae [2]): 100%
Activity (Clostridioides difficile [3]): 0%
MIC50 (Bifidobacterium sp. [4]): 16 µg/mL (≈ 93.5 µM)
MIC90 (Bifidobacterium sp. [4]): > 128 µg/mL
MIC (Finegoldia magna): 0.5 µg/mL (≈ 2.92 µM)
MIC50 (Finegoldia magna): 0.5 µg/mL (≈ 2.92 µM)
MIC90 (Finegoldia magna): 1 µg/mL (≈ 5.84 µM)
Activity (Prevotella buccae [5]): 100%
Activity (Bacteroides ovatus [6]): 0%
MIC50 (Parvimonas micra [7]): 0.5 µg/mL (≈ 2.92 µM)
MIC90 (Parvimonas micra [7]): 1 µg/mL (≈ 5.84 µM)
MIC50 (Bacteroides caccae [8]): 2 µg/mL (≈ 11.7 µM)
MIC90 (Bacteroides caccae [8]): 2 µg/mL (≈ 11.7 µM)
MIC (Fusobacterium nucleatum): 0.13 µg/mL (≈ 0.76 µM)
Activity (Hoylesella oralis [9]): 0%
Activity (Bifidobacterium sp. [10]): 46%
Activity [11]: 100%
Activity (Parvimonas micra [12]): 0%
Activity (Prevotella intermedia [13]): 100%
MIC50 (Bacteroides ovatus [14]): 2 µg/mL (≈ 11.7 µM)
MIC90 (Bacteroides ovatus [14]): 2 µg/mL (≈ 11.7 µM)
Activity (Schaalia meyeri): 46%
Activity (Prevotella bivia [15]): 0%
MIC (Prevotella intermedia [16]): 0.5 µg/mL (≈ 2.92 µM)
MIC50 (Prevotella intermedia [16]): 0.5 µg/mL (≈ 2.92 µM)
MIC90 (Prevotella intermedia [16]): 2 µg/mL (≈ 11.7 µM)
Activity (Actinomyces naeslundii): 46%
MIC50 (Eubacterium sp.): 16 µg/mL (≈ 93.5 µM)
MIC90 (Eubacterium sp.): > 128 µg/mL
Activity (Hoylesella oralis [17]): 100%
MIC50 (Eggerthella lenta [18]): 16 µg/mL (≈ 93.5 µM)
MIC90 (Eggerthella lenta [18]): > 128 µg/mL
MIC50 (Anaerococcus prevotii [19]): 1 µg/mL (≈ 5.84 µM)
MIC90 (Anaerococcus prevotii [19]): 1 µg/mL (≈ 5.84 µM)
MIC50 [20]: 2 µg/mL (≈ 11.7 µM)
MIC90 [20]: 2 µg/mL (≈ 11.7 µM)
MIC50 (Clostridioides difficile [21]): 1 µg/mL (≈ 5.84 µM)
MIC90 (Clostridioides difficile [21]): 1 µg/mL (≈ 5.84 µM)
Activity [22]: 100%
Activity (Bacteroides fragilis): 0%
MIC50 [23]: 0.5 µg/mL (≈ 2.92 µM)
MIC90 [23]: 1 µg/mL (≈ 5.84 µM)
MIC50 [24]: 1 µg/mL (≈ 5.84 µM)
MIC90 [24]: 1 µg/mL (≈ 5.84 µM)
Activity (Eggerthella lenta [25]): 46%
Activity [26]: 46%
Activity (Clostridium perfringens [27]): 100%
MIC (Clostridium perfringens [28]): 0.02 µg/mL (≈ 0.117 µM)
MIC50 (Clostridium perfringens [28]): 0.03 µg/mL (≈ 0.175 µM)
MIC90 (Clostridium perfringens [28]): 0.06 µg/mL (≈ 0.351 µM)
MIC (Fusobacterium varium): 0.13 µg/mL (≈ 0.76 µM)
Activity (Prevotella bivia [29]): 100%
Activity (Phocaeicola vulgatus): 100%
MIC50 (Actinomyces israelii [30]): 16 µg/mL (≈ 93.5 µM)
MIC90 (Actinomyces israelii [30]): > 128 µg/mL
Activity (Anaerococcus prevotii [31]): 0%
MIC50 (Prevotella buccae [32]): 4 µg/mL (≈ 23.4 µM)
MIC90 (Prevotella buccae [32]): 8 µg/mL (≈ 46.7 µM)
Activity (Actinomyces israelii [33]): 46%

From ChEMBL document CHEMBL1671716, “Antimicrobial susceptibility patterns for recent clinical isolates of anaerobic bacteria in South Korea” (2010)
